According to ChEMBL document CHEMBL1131807, “Synthesis and in vitro evaluation of novel highly potent coumarin inhibitors of gyrase B” (1999):
In brackets after ≈: the same amount, converted by molar mass.

Assays:
Type in all cases: functional
Enterococcus faecium = experiment: Antibacterial activity against vancomycin, teicoplanin and erythromycin resistant Enterococcus faecium 02D31P2 strain
Procedure, shortened: (§1)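 MIC in µg/mL by twofold broth microdilution, read after 24 h incubation. Resistance phenotypes of the strains are as listed for each strain (ofloxacin, oxacillin, erythromycin, teicoplanin, vancomycin).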

Staphylococcus aureus [1] = experiment: Antibacterial activity against Staphylococcus aureus 011HT3 strain
Procedure, shortened: (§2)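 MIC measured by twofold serial dilution in broth microdilution format and read after 24 hours of incubation. The resistance phenotype of each strain (ofloxacin, oxacillin, erythromycin, novobiocin, teicoplanin or vancomycin) was recorded alongside.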

Staphylococcus aureus [2] = experiment: Antibacterial activity against Staphylococcus aureus novobiocin resistant strain 011HT1; procedure, shortened: as §2
Streptococcus pyogenes [3] = experiment: Antibacterial activity against Streptococcus pyogenes 02A1UC1 strain; procedure, shortened: as §2
[4] = test system: Staphylococcus epidermidis; experiment: Antibacterial activity against oxacillin and teicoplanin resistant Staphylococcus epidermidis 012GO39 strain; procedure, shortened: as §1
Staphylococcus aureus [5] = experiment: Antibacterial activity against ofloxacin, oxacillin and erythromycin resistant Staphylococcus aureus strain 011GO76; procedure, shortened: as §1
Streptococcus pyogenes [6] = experiment: Compound was evaluated for antibacterial activity, against Streptococcus pyogenes 02A1UC1 strain; procedure, shortened: as §2
[7] = test system: Staphylococcus epidermidis; experiment: Compound was evaluated for antibacterial activity, against oxacillin and teicoplanin resistant Staphylococcus epidermidis 012GO39 strain; procedure, shortened: as §1

Row | SMILES | MIC (Enterococcus faecium) [µg/mL] | MIC (Staphylococcus aureus [1]) [µg/mL] | MIC (Staphylococcus aureus [2]) [µg/mL] | MIC (Streptococcus pyogenes [3]) [µg/mL] | MIC [4] [µg/mL] | MIC (Staphylococcus aureus [5]) [µg/mL] | MIC (Streptococcus pyogenes [6]) [µg/mL] | MIC [7] [µg/mL]
1 | CO[C@@H]1[C@@H](OC(=O)c2ccc(C)[nH]2)[C@@H](O)[C@H](Oc2ccc3c(O)c(C(N)=O)c(=O)oc3c2C)OC1(C)C | 2.5 (≈ 4.84 µM) | < 0.04 | 2.5 (≈ 4.84 µM) | 0.15 (≈ 0.29 µM) |  |  |  | 
2 | CO[C@@H]1[C@@H](OC(=O)c2ccc(C)[nH]2)[C@@H](O)[C@H](Oc2ccc3c(O)c(C(=O)NCCO)c(=O)oc3c2C)OC1(C)C | 2.5 (≈ 4.46 µM) | < 0.04 | 2.5 (≈ 4.46 µM) | 0.15 (≈ 0.268 µM) | < 0.04 |  |  | 
3 | CCOC(=O)/C(=N\OC)c1c(O)oc2c(C)c(O[C@@H]3OC(C)(C)[C@H](OC)[C@@H](OC(=O)c4ccc(C)[nH]4)[C@H]3O)ccc2c1=O | 5 (≈ 8.3 µM) | < 0.04 | 10 (≈ 16.6 µM) | 0.15 (≈ 0.249 µM) |  |  |  | 
4 | CO[C@@H]1[C@@H](OC(=O)c2ccc(C)[nH]2)[C@@H](O)[C@H](Oc2ccc3c(O)c(C(=O)Nc4ccccc4)c(=O)oc3c2C)OC1(C)C | > 40 | < 0.04 | 1.2 (≈ 2.02 µM) | 0.6 (≈ 1.01 µM) | < 0.04 | 0.08 (≈ 0.135 µM) |  | 
5 | CO[C@@H]1[C@@H](OC(=O)c2ccc(C)[nH]2)[C@@H](O)[C@H](Oc2ccc3c(O)c(/C(C)=N/OCCSc4ncc[nH]4)c(=O)oc3c2C)OC1(C)C | 10 (≈ 15.2 µM) | 0.3 (≈ 0.457 µM) | 40 (≈ 60.9 µM) | 0.3 (≈ 0.457 µM) | 0.3 (≈ 0.457 µM) | 0.3 (≈ 0.457 µM) |  | 
6 | CO[C@@H]1[C@@H](OC(=O)c2ccc(C)[nH]2)[C@@H](O)[C@H](Oc2ccc3c(O)c(C(=O)CSC)c(=O)oc3c2C)OC1(C)C | 5 (≈ 8.9 µM) | < 0.04 | 5 (≈ 8.9 µM) | 0.3 (≈ 0.534 µM) | 0.08 (≈ 0.142 µM) |  |  | 
7 | CO[C@@H]1[C@@H](OC(=O)c2ccc(C)[nH]2)[C@@H](O)[C@H](Oc2ccc3c(O)c(/C(C)=N/OCCN4CCOCC4)c(=O)oc3c2C)OC1(C)C | 10 (≈ 15.5 µM) | 0.15 (≈ 0.233 µM) | 40 (≈ 62.1 µM) | 1.2 (≈ 1.86 µM) | 0.3 (≈ 0.466 µM) | 0.3 (≈ 0.466 µM) |  | 
8 | CCOCC(=O)c1c(O)oc2c(C)c(O[C@@H]3OC(C)(C)[C@H](OC)[C@@H](OC(=O)c4ccc(C)[nH]4)[C@H]3O)ccc2c1=O | 5 (≈ 8.94 µM) | < 0.04 | 20 (≈ 35.7 µM) | 0.3 (≈ 0.536 µM) | 0.08 (≈ 0.143 µM) | 0.08 (≈ 0.143 µM) |  | 
9 | CO[C@@H]1[C@@H](OC(=O)c2ccc(C)[nH]2)[C@@H](O)[C@H](Oc2ccc3c(O)c(C(=O)NCCN(C)C)c(=O)oc3c2C)OC1(C)C | 10 (≈ 17 µM) | 0.15 (≈ 0.255 µM) | 20 (≈ 34 µM) | 1.2 (≈ 2.04 µM) |  | 0.3 (≈ 0.511 µM) |  | 
10 | CO[C@@H]1[C@@H](OC(=O)c2ccc(C)[nH]2)[C@@H](O)[C@H](Oc2ccc3c(O)c(C(C)=O)c(=O)oc3c2C)OC1(C)C | 2.5 (≈ 4.85 µM) | < 0.04 | 5 (≈ 9.7 µM) | 0.15 (≈ 0.291 µM) | 0.08 (≈ 0.155 µM) | 0.15 (≈ 0.291 µM) |  | 
11 | CCOC(=O)c1c(O)oc2c(C)c(O[C@@H]3OC(C)(C)[C@H](OC)[C@@H](OC(=O)c4ccc(C)[nH]4)[C@H]3O)ccc2c1=O | 5 (≈ 9.17 µM) | 0.3 (≈ 0.55 µM) | > 20 | 0.3 (≈ 0.55 µM) | 0.15 (≈ 0.275 µM) | 2.5 (≈ 4.58 µM) |  | 
12 | CO/N=C(\C)c1c(O)oc2c(C)c(O[C@@H]3OC(C)(C)[C@H](OC)[C@@H](OC(=O)c4ccc(C)[nH]4)[C@H]3O)ccc2c1=O | 10 (≈ 18.4 µM) | 0.15 (≈ 0.275 µM) | 40 (≈ 73.5 µM) | 0.3 (≈ 0.551 µM) | 0.6 (≈ 1.1 µM) | 5 (≈ 9.18 µM) |  | 
13 | CONC(=O)c1c(O)oc2c(C)c(O[C@@H]3OC(C)(C)[C@H](OC)[C@@H](OC(=O)c4ccc(C)[nH]4)[C@H]3O)ccc2c1=O | 2.5 (≈ 4.57 µM) | < 0.04 | 5 (≈ 9.15 µM) | 0.15 (≈ 0.274 µM) | < 0.04 | 0.08 (≈ 0.146 µM) |  | 
14 | CO[C@@H]1[C@@H](OC(=O)c2ccc(C)[nH]2)[C@@H](O)[C@H](Oc2ccc3c(O)c(C(=O)OCC(C)C)c(=O)oc3c2C)OC1(C)C | 5 (≈ 8.72 µM) | 0.08 (≈ 0.139 µM) | 10 (≈ 17.4 µM) |  | 0.08 (≈ 0.139 µM) | 2.5 (≈ 4.36 µM) |  | 
15 | COC1[C@@H](OC(N)=O)[C@@H](O)[C@H](Oc2ccc3c(O)c(NC(=O)c4ccc(O)c(CC=C(C)C)c4)c(=O)oc3c2C)OC1(C)C (single isomer, unassigned) [NOVOBIOCIN] | 0.3 (≈ 0.49 µM) | < 0.04 | 20 (≈ 32.6 µM) |  |  |  | 0.15 (≈ 0.245 µM) | 0.08 (≈ 0.131 µM)
16 | CO[C@@H]1[C@@H](OC(=O)c2ccc(C)[nH]2)[C@@H](O)[C@H](Oc2ccc3c(O)c(NC(=O)c4ccc(O)c(CC=C(C)C)c4)c(=O)oc3c2Cl)OC1(C)C [CHLOROBIOCIN] |  | < 0.04 | 0.15 (≈ 0.215 µM) | < 0.04 | < 0.04 | < 0.04 |  | 
